Screening data deposited in PubChem by several laboratories.
Shown are actives, neighbours in structure and some others; about 1.8% of the full set was active somewhere.
Efflux pump inh: inhibitors of Candida antifungal efflux pumps expressed in yeast; S. cerevisiae Candida pump triplex, Nile Red efflux; inhibition, % at 10 µM; hit rate 0.44% among 330,000; AID 485275;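 active = plate passing quality check with inhibition over a set limit, or well fluorescence over plate mean plus 4 SD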;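 also: Nile Red retained in pooled yeast measured as flow cytometry median fluorescence; 0% = buffer negative control and 100% = Enniatin B positive control; higher means more Nile Red kept so more efflux inhibition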
SUMO Mot1 rescue: SUMOylation pathway inhibition by Mot1-301 growth rescue. S. cerevisiae Mot1-301 growth rescue, ATP luminescence, 38.5C; percent above DMSO median, 100 means doubled. hit rate 1% among 320,000. AID 2716. growth rescue, % at 18.8 µM;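 active = every valid replicate shows activation above 250% relative to neutral control wells; inactive = the rest, any valid replicate at or below 250%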;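 also: OY570 slx delta 5 strain wells were the positive control but not used for scaling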
Statin myotox sup: protects C2C12 myotubes from simvastatin toxicity; hit rate 0.78% among 330,000; ATP luminescence, 48 h; scaled: DMSO 0, geranylgeraniol control 100; AID 602340; rescue of ATP level, % at 7.49 µM;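 active = mean ATP rescue above about 67%, or every replicate alone reaching that limit, limit read from the data, passing the limit was not always enough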;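 also: myotubes were challenged with 10 µM simvastatin during compound exposure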
Cneo AK release: Cryptococcus neoformans lysis via adenylate kinase release | C. neoformans lysis, adenylate kinase release luminescence, 4 h; normalised: neutral wells 0, clomiphene wells 100 | lysis activity, % at 15 µM | hit rate 0.2% among 360,000 | AID 651654;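 active = mean lysis activity across replicates of at least 80%, whatever share of replicates individually reach that level; inactive = mean lysis activity below 80%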
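Test system: log-phase Cryptococcus neoformans yeast cells. Input: 5 × 10^6 yeast cells/mL. Medium: fresh YPD growth medium. Doses: single dose. Incubation: static 4 h at 37 °C with compound, 1 h detection. Measured by: luminescent adenylate kinase detection reagent. Read-out: signal increase indicating cell lysis. Benchmarks: Clomiphene.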
Active calls of the source: *; . = no result given; + = active, no number; ! = not confirmed by another sample.

SMILES	Efflux pump inh	SUMO Mot1 rescue	Statin myotox sup	Cneo AK release
Clc1ccc(SCCOCCN2CCc3ccccc3C2)cc1	0	270*	.	.
CC(C)N(C(=O)CO/N=C/c1cccc([N+](=O)[O-])c1)C(C)C	0	-12	.	.
C[C@H]1CN([C@@H](C)CO)C(=O)Cc2cc(NS(=O)(=O)c3cn(C)cn3)ccc2O[C@@H]1CN(C)Cc1ccc(Oc2ccccc2)cc1	.	.	0	110*
COc1ccc(CN(C)C[C@@H]2Oc3ccc(NS(=O)(=O)c4ccc(F)cc4)cc3CC(=O)N([C@H](C)CO)C[C@@H]2C)cc1	.	.	18	0
CNC[C@H]1OCCCC[C@@H](C)Oc2ccc(NC(=O)NC(C)C)cc2C(=O)N([C@@H](C)CO)C[C@@H]1C	.	.	.	0
ClC(Br)=C(n1cnc2ccccc21)n1cnc2ccccc21	0	917	90*	3
Cc1[nH]nc2c1C(c1cccs1)C1=C(CCCC1=O)N2 (stereo not given)	0	-10	.	.
CCn1c(/C=C/c2c[nH]c3ccccc23)nc2ccccc2c1=O	0	43	.	.
CCCCn1c(SCc2ccccn2)nc2c1c(=O)n(C)c(=O)n2C	0	-42	117*	-2
FC(F)(F)c1ccc(CN2C[C@@H]3C(c4ccc(C(F)(F)F)cc4)C4(c5cccnc5)CC3(C4)[C@H]2c2ccccc2)cc1 (stereo not given in full)	0	-13	119*	1
Cc1c(Cl)cccc1NC(=S)NCCc1ccc(Cl)cc1	0	-20	-6	113*
COc1cccc(-n2nnc3c(=O)n(Cc4c(F)cccc4Cl)cnc32)c1	0	1	-2	-3
O=S1(=O)C=C(N2CCCCC2)c2ccccc21	0	6	108*	0
Cc1ccc(C(=O)NNC(=O)c2ccc(Br)s2)cc1S(=O)(=O)N1CCOCC1	0	-3	-5	1
C=CCSc1nnc(CSc2nc3sc4c(c3c(=O)[nH]2)CCCC4)n1-c1ccccc1	.	.	120*	-2
COc1ccc(S(=O)(=O)Nc2ccc3c(c2)CC(=O)N([C@H](C)CO)C[C@@H](C)[C@H](CN(C)Cc2ccc(Cl)c(Cl)c2)O3)cc1	.	.	110*	57
COc1ccc(C(CNC(=O)c2ccc(N3CCCC3=O)cc2)N(C)C)cc1 (stereo not given)	0	14	84*	-3
O=C(O)COc1ccc2c3c(c(=O)oc2c1)CCC3	0	-9	117*	-2
O=C(CN1CCOCC1)N[C@@H]1CC[C@@H](CCNC(=O)C2CCC2)O[C@H]1CO	.	.	3	10
CCCCn1c(N)c(N(CC)C(=O)c2c(CC)noc2C)c(=O)[nH]c1=O	0	4	-7	1
O=C(c1cn(-c2ccccc2)nc1-c1ccccc1)N1CCN(c2ccccn2)CC1	0	-28	-6	-9
C[C@@H]1CCCCO[C@@H](CN(C)S(=O)(=O)c2ccccc2)[C@H](C)CN([C@@H](C)CO)C(=O)c2cc(NC(=O)Nc3ccc(F)cc3)ccc2O1	.	.	.	105*
COc1ccc(CN(CC(=O)NCC2CCCO2)C(=O)CNS(=O)(=O)c2ccc(C)cc2)cc1 (stereo not given)	1	18	-3	2
Cc1c(NC(=O)OCCNC(=O)Nc2ccccc2)sc(=S)n1C	0	213	0	0
CCC(O)(CC)C(=O)N/N=C/c1cc(Br)cc(Br)c1O	0	494*	-15	1
SMILES	Efflux pump inh	SUMO Mot1 rescue	Statin myotox sup	Cneo AK release
COc1ccc(N=Cc2c(O)c3ccccc3n2C(C)=O)cc1	0	-9	5	-1
C[C@H](CO)N1C[C@H](C)[C@@H](CN(C)Cc2ccc(C(=O)Nc3ccccc3N)cc2)Oc2ccc(NC(=O)Cc3cn(C)c4ccccc34)cc2CC1=O	.	.	40	2
O=C(CN(Cc1ccco1)C(=O)CNS(=O)(=O)c1ccccc1)NCc1ccccc1	0	-2	23	-3
O=C(Nc1nnc(C2CC2)s1)c1cc(-c2ccccc2)nn1-c1ccccc1	0	-2	78*	2
O=C1c2cccc3c([N+](=O)[O-])ccc(c23)C(=O)N1c1nccs1	1.2*	242	25	-1
Cc1ccc(OCCCn2c(CO)nc3ccccc32)cc1	0	6	134*	-6
O=C(Nc1ccc(Cl)cc1C(=O)Nc1ccncc1)c1ccco1	0	3	91*	-1
CC1CCN(C(=O)CSc2nnc(CNC(=O)COc3ccc(Cl)cc3)o2)CC1	0	-20	96*	2
COc1cccc(OC)c1C(=O)OCC(=O)NC(=O)NCc1ccccc1	0	321	.	.
COc1ccc(-n2c(SCC(=O)Nc3cccc4ccccc34)nc(O)cc2=O)cc1	0	320*	.	-11
CC(C)OP(=O)(OC(C)C)C(Nc1ccccc1)c1cccc2c1OCO2 (stereo not given)	1	279*	.	.
O=C1c2ccccc2C(=O)N1CC1=CCS(=O)(=O)C1	0	-3	112*	1
COC(=O)c1cc(Br)ccc1NC(=O)CCNC(=O)c1ccco1	0	8	2	1
COC(=O)Cc1[nH]nc2c1C1(C(=O)N(Cc3ccccc3)c3ccccc31)C(C#N)=C(N)O2 (stereo not given)	0	-3	6	1
COc1cc2c(=O)n(CCC(=O)NCC3CCCO3)c(=O)n(CC(=O)Nc3ccc(F)cc3)c2cc1OC (stereo not given)	0	284*	-1	4
C=CCc1ccc(OCCOCCN(C)C)c(OC)c1	0	70	-7	1
C/C=C/c1cnc2c(c1)C(=O)N([C@@H](C)CO)C[C@@H](C)[C@@H](CN(C)C(=O)C1CCCCC1)O2	.	.	24	105*
CC1=CC(C)(C)N2C(=O)C3(C(C#N)=C(N)Oc4cc(C)oc(=O)c43)c3cc(C)cc1c32 (stereo not given)	0	-5	.	-5
CC1(C)NC(=O)N(CC(O)Cn2nnc3ccccc32)C1=O (stereo not given)	0	34	131*	-4
COc1ccc(NC(=O)N[C@@H]2CC[C@@H](CCn3cc(C4(O)CCCC4)nn3)O[C@H]2CO)cc1	.	.	-7	0
CC(C)Sc1nc(SCC(=O)NCc2ccco2)c2c3c(sc2n1)COC(C)(C)C3	0	1	129*	-6
COc1cc(/C=N/n2cc(-c3ccccc3)[nH]c2=S)cc(OC)c1O	0	540*	22	-1
CCOc1ccc(C2SCC(=O)N2c2c(C)n(C)n(-c3ccccc3)c2=O)cc1 (stereo not given)	0	7	117*	0
CCc1ccccc1NC(=O)N1C2CCCC1CC(NC(=O)C(C)(C)C)C2 (stereo not given)	0	20	.	-1
CC(=O)NCC(=O)OCc1ccc([N+](=O)[O-])cc1	0	264	.	.
Cc1c(N=Cc2c(O)n(Cc3ccco3)c(=O)c3ccccc23)c(=O)n(-c2ccccc2)n1C	0	8	114*	-1
CC(NC(=O)c1ccccc1F)c1nnc(SCC(=O)NC2CCCCC2)n1C (stereo not given)	0	-10	27	-4
COc1ccccc1CN(C)C(=O)c1ccc2c(c1)NC(=O)CS2	0	-7	2	-1
